Results: ChEMBL document CHEMBL4665863 (Bioorg Med Chem, 2020)
Values after ≈ are worked out from the molar mass of the structure shown. Active and inactive are the calls of the source. The rule behind the calls is not given here.

What was measured:
Bacillus subtilis [1] = test: Inhibition of ftsZ in Bacillus subtilis assessed as increase in enzyme polymerization kinetics at 5 ug/ml measured for 30 mins by microtiter plate-based light scattering assay; conditions: dose 5.0 µg/ml
In short: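 Purified recombinant B. subtilis FtsZ was used. Polymerization was followed as light scattering in microtiter plates, read as time-dependent absorbance at 340 nm at several compound concentrations. Vehicle, CIP and LIN served as controls.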

Pseudomonas aeruginosa = test: Antibacterial activity against Pseudomonas aeruginosa ATCC27853 incubated for 24 hrs by CLSI-based broth microdilution method; type: functional
Escherichia coli = test: Antibacterial activity against Escherichia coli ATCC25922 incubated for 24 hrs by CLSI-based broth microdilution method; type: functional; conditions: ATCC 25922
Staphylococcus aureus [2] = test: Antibacterial activity against Staphylococcus aureus clinical isolate incubated for 24 hrs by CLSI-based broth microdilution method; type: functional
Bacillus pumilus = test: Antibacterial activity against Bacillus pumilus CMCC63202 incubated for 24 hrs by CLSI-based broth microdilution method; type: functional
Staphylococcus aureus [3] = test: Antibacterial activity against Staphylococcus aureus ATCC25923 incubated for 24 hrs by CLSI-based broth microdilution method; type: functional
Staphylococcus aureus [4] = test: Antibacterial activity against methicillin-resistant Staphylococcus aureus ATCC43300 incubated for 24 hrs by CLSI-based broth microdilution method; type: functional
Bacillus subtilis [5] = test: Antibacterial activity against Bacillus subtilis ATCC9372 incubated for 24 hrs by CLSI-based broth microdilution method; type: functional
Staphylococcus aureus [6] = test: Antibacterial activity against penicillin-resistant Staphylococcus aureus incubated for 24 hrs by CLSI-based broth microdilution method; type: functional

SMILES | FtsZ polymerization increase (active/inactive call) (Bacillus subtilis [1]) | MIC (Pseudomonas aeruginosa) [µg/mL] | MIC (Escherichia coli) [µg/mL] | MIC (Staphylococcus aureus [2]) [µg/mL] | MIC (Bacillus pumilus) [µg/mL] | MIC (Staphylococcus aureus [3]) [µg/mL] | MIC (Staphylococcus aureus [4]) [µg/mL] | MIC (Bacillus subtilis [5]) [µg/mL] | MIC (Staphylococcus aureus [6]) [µg/mL]
CCCCc1ccc(-c2cc(COc3ccc(F)c(C(N)=O)c3F)on2)cc1 | Active |  |  |  |  |  |  |  | 
CC[C@H]1OC(=O)[C@H](C)[C@@H](O[C@H]2C[C@@](C)(OC)[C@@H](O)[C@H](C)O2)[C@H](C)[C@@H](O[C@@H]2O[C@H](C)C[C@H](N(C)C)[C@H]2O)[C@](C)(O)C[C@@H](C)C(=O)[C@H](C)[C@@H](O)[C@]1(C)O [ERYTHROMYCIN] |  | 32 (≈ 43.6 µM) | 16 (≈ 21.8 µM) | > 64 | ≤ 0.125 | ≤ 0.125 | > 64 | ≤ 0.125 | 
NC(=O)c1c(F)ccc(OCC2=NOC(c3ccc(Cl)cc3Cl)C2)c1F (stereo not given) |  | > 64 | > 64 | 16 (≈ 39.9 µM) | 0.5 (≈ 1.25 µM) | 32 (≈ 79.8 µM) | 16 (≈ 39.9 µM) | 2 (≈ 4.99 µM) | 32 (≈ 79.8 µM)
CCCCc1ccc(C2=NO[C@H](COc3ccc(F)c(C(N)=O)c3F)C2)cc1 | Active | > 64 | > 64 | ≤ 0.125 | ≤ 0.125 | 0.25 (≈ 0.644 µM) | ≤ 0.125 | ≤ 0.125 | 0.25 (≈ 0.644 µM)
CC(C)(C)c1ccc(C2=NOC(COc3ccc(F)c(C(N)=O)c3F)C2)cc1 (stereo not given) |  | > 64 | > 64 | 4 (≈ 10.3 µM) | ≤ 0.125 | 4 (≈ 10.3 µM) | 2 (≈ 5.15 µM) | 0.25 (≈ 0.644 µM) | 4 (≈ 10.3 µM)
NC(=O)c1c(F)ccc(OCC2CC(c3ccc(Cl)cc3)=NO2)c1F (stereo not given) |  | > 64 | > 64 |  | 8 (≈ 21.8 µM) | 32 (≈ 87.3 µM) | 32 (≈ 87.3 µM) | 8 (≈ 21.8 µM) | 32 (≈ 87.3 µM)
